The source made the active and inactive calls. No cut-off for these calls is given here.
What was measured:
[1] = target: Tyrosine-protein kinase receptor TYRO3 (Homo sapiens) (UniProt Q06418); assay: Inhibition of recombinant TYRO3 (unknown origin) using poly (Glu, Tyr) 4:1 as substrate at 1000 nM incubated for 60 mins by ELISA relative to control
In short: (§1)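 Recombinant tyrosine kinases assayed on wells precoated with poly(Glu,Tyr)4:1 (20 µg/mL). ATP 10 µmol/L in HEPES pH 7.4 buffer with MgCl2, MnCl2, Na3VO4 and DTT; compound in 1% DMSO, 1% DMSO as control. Reaction 60 min at 37 °C. Phosphotyrosine detected with PY99 and HRP anti-mouse, o-phenylenediamine, A490. Inhibition % relative to control; two experiments.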

[2] = target: ALK tyrosine kinase receptor (Homo sapiens) (UniProt Q9UM73); assay: Inhibition of recombinant ALK (unknown origin) using poly (Glu, Tyr) 4:1 as substrate at 1000 nM incubated for 60 mins by ELISA relative to control; in short: as §1
[3] = target: T1, Hepatocyte growth factor receptor (Homo sapiens, UniProt P08581); assay: Inhibition of c-Met phosphorylation at Tyrosine 1234 in HGF stimulated human U87MG cells at 10 nM after 1 hr by Western blot analysis; assay type: cell-based; details: U-87MG ATCC
In short: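 U87MG cells serum-starved 24 h, pretreated with compound 1 h at 37 °C, then stimulated with HGF (100 ng/mL) for 15 min. Lysed in 1× SDS sample buffer, resolved by 10% SDS-PAGE and blotted to nitrocellulose. Probed for phospho-c-Met, phospho-ERK1/2, phospho-AKT and totals, with GAPDH as loading control. ECL detection.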

[4] = target: T1, Hepatocyte growth factor receptor; assay: Inhibition of c-Met in human MKN45 cells assessed as reduction in ERK phosphorylation at Tyrosine 204 at 10 nM after 1 hr by Western blot analysis; assay type: cell-based; details: MKN-45
In short: (§2)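 EBC-1 or MKN45 cells treated with compound 1 h at 37 °C without HGF, then lysed in 1× SDS sample buffer. Lysates run on 10% SDS-PAGE and transferred to nitrocellulose. Probed with antibodies to c-Met, phospho-c-Met, phospho-ERK1/2, phospho-AKT, AKT and GAPDH, then HRP secondary. ECL detection.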

[5] = target: T2, TPR/MET fusion protein (Mus musculus) (UniProt P16056+F6ZDS4); assay: Inhibition of TPR-MET in mouse BAF3 cells assessed as reduction in ERK phosphorylation at Threonine 202 at 10 nM after 1 hr by Western blot analysis; assay type: cell-based
In short: (§3)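 BaF3 stably expressing TPR-MET (puromycin-selected), grown with IL-3-conditioned medium. Treated 1 h at 37 °C, lysed in SDS sample buffer. 10% SDS-PAGE and immunoblot for phospho-c-Met, phospho-ERK1/2, phospho-AKT and totals; ECL detection.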

[6] = target: T2, TPR/MET fusion protein (Mus musculus); assay: Inhibition of TPR-MET in mouse BAF3 cells assessed as reduction in ERK phosphorylation at Tyrosine 204 at 10 nM after 1 hr by Western blot analysis; assay type: cell-based; in short: as §3
[7] = target: T1, Hepatocyte growth factor receptor; assay: Inhibition of c-Met phosphorylation at Tyrosine 1235 in human MKN45 cells at 10 nM after 1 hr by Western blot analysis; assay type: cell-based; details: MKN-45; in short: as §2
[8] = system: NCI-H292; assay: Antiproliferative activity against human NCI-H292 cells after 72 hrs by SRB or MTT assay; assay type: functional, cell-based; details: NCI-H292, 72 h
In short: (§4)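 Cells seeded, exposed next day to a range of concentrations for 72 h. Growth read by sulforhodamine B or MTT. IC50 from four-parameter concentration-response fit. Each concentration tested at least in triplicate, with at least 2 experiments.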

[9] = system: NCI-H226; assay: Antiproliferative activity against human NCI-H226 cells after 72 hrs by SRB or MTT assay; assay type: functional, cell-based; details: NCI-H226, 72 h; in short: as §4
[10] = Antiproliferative activity against human Calu3 cells after 72 hrs by SRB or MTT assay; assay type: functional, cell-based; details: Calu-3, 72 h; in short: as §4
[11] = Antiproliferative activity against human MGC803 cells after 72 hrs by SRB or MTT assay; assay type: functional, cell-based; details: MGC-803, 72 h; in short: as §4
[12] = target: Hepatocyte growth factor receptor (Canis lupus familiaris) (UniProt Q75ZY9); assay: Inhibition of c-Met in MDCK cells assessed as inhibition of HGF-induced branching morphogenesis at 0.4 to 10 nM after 5 days by microscopic analysis; assay type: cell-based
In short: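 MDCK cells (2×10^4/mL) mixed 1:1 with collagen I and gelled 60 min at 37 °C. HGF (100 ng/mL) added with or without compound at various concentrations in growth medium. Medium renewed every 2 d; branching imaged by microscopy after 5 d. Three independent experiments.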

[13] = system: EBC-1; assay: Antitumor activity against human EBC1 cells xenografted in po dosed athymic nude mouse assessed as tumor growth inhibition administered bid for 21 days measured twice a week during compound dosing; assay type: functional, organism-based
In short: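 Nude mice bearing s.c. tumours. Cells were first grown s.c. to 700–800 mm³, then 1.5 mm³ fragments were transplanted s.c. into the right flank. Mice were randomised at 100–200 mm³ (n=6 treated, n=12 vehicle) and dosed orally twice daily for 21 days. Caliper measurement twice weekly; TV = length×width²/2. TGI taken on the final day versus vehicle; Student's t test.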

[14] = Selectivity ratio of IC50 for human NCI-H358 cells to IC50 for human MKN45 cells; assay type: ADME, cell-based
In short: (§5)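 Both IC50s in each ratio come from one proliferation assay. Cells were seeded and exposed the next day to a range of concentrations for 72 h, then read by SRB or MTT. IC50s were fitted by four-parameter concentration–response, with each concentration at least in triplicate and at least 2 experiments. BaF3/TPR-Met is murine pre-B BaF3 transfected with TPR-MET and puromycin-selected.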

[15] = Selectivity ratio of IC50 for human NCI-H292 cells to IC50 for mouse BAF3 cells expressing TPR-MET; assay type: ADME, cell-based; in short: as §5
[16] = Selectivity ratio of IC50 for human NCI-H596 cells to IC50 for human EBC1 cells; assay type: ADME, cell-based; in short: as §5
[17] = Selectivity ratio of IC50 for human NCI-H3122 cells to IC50 for human MKN45 cells; assay type: ADME, cell-based; details: mkn-45; in short: as §5
[18] = Selectivity ratio of IC50 for human NCI-H460 cells to IC50 for human EBC1 cells; assay type: ADME, cell-based; in short: as §5
[19] = Selectivity ratio of IC50 for human Calu3 cells to IC50 for human EBC1 cells; assay type: ADME, cell-based; details: calu-3; in short: as §5
[20] = Selectivity ratio of IC50 for human MDA-MB-231 cells to IC50 for human MKN45 cells; assay type: ADME, cell-based; details: mkn-45; in short: as §5
[21] = Selectivity ratio of IC50 for human SGC7901 cells to IC50 for human EBC1 cells; assay type: ADME, cell-based; details: sgc-7901
In short: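 Each cell line was seeded in 96-well plates, then exposed the next day to a range of compound concentrations for 72 h. Growth was read by SRB or MTT assay, and IC50 was fitted by a four-parameter concentration-response curve. Each concentration was run at least in triplicate, in at least 2 experiments. BaF3/TPR-Met are murine pre-B BaF3 cells transfected with TPR-MET cDNA and selected in puromycin.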

[22] = Selectivity ratio of IC50 for human MGC803 cells to IC50 for human MKN45 cells; assay type: ADME, cell-based; details: mgc-803; in short: as §5
[23] = Selectivity ratio of IC50 for human SPCA4 cells to IC50 for human MKN45 cells; assay type: ADME, cell-based, SPC-A4; details: SPCA4 cells versus MKN45 cells

T1 sequence (P08581 whole entry): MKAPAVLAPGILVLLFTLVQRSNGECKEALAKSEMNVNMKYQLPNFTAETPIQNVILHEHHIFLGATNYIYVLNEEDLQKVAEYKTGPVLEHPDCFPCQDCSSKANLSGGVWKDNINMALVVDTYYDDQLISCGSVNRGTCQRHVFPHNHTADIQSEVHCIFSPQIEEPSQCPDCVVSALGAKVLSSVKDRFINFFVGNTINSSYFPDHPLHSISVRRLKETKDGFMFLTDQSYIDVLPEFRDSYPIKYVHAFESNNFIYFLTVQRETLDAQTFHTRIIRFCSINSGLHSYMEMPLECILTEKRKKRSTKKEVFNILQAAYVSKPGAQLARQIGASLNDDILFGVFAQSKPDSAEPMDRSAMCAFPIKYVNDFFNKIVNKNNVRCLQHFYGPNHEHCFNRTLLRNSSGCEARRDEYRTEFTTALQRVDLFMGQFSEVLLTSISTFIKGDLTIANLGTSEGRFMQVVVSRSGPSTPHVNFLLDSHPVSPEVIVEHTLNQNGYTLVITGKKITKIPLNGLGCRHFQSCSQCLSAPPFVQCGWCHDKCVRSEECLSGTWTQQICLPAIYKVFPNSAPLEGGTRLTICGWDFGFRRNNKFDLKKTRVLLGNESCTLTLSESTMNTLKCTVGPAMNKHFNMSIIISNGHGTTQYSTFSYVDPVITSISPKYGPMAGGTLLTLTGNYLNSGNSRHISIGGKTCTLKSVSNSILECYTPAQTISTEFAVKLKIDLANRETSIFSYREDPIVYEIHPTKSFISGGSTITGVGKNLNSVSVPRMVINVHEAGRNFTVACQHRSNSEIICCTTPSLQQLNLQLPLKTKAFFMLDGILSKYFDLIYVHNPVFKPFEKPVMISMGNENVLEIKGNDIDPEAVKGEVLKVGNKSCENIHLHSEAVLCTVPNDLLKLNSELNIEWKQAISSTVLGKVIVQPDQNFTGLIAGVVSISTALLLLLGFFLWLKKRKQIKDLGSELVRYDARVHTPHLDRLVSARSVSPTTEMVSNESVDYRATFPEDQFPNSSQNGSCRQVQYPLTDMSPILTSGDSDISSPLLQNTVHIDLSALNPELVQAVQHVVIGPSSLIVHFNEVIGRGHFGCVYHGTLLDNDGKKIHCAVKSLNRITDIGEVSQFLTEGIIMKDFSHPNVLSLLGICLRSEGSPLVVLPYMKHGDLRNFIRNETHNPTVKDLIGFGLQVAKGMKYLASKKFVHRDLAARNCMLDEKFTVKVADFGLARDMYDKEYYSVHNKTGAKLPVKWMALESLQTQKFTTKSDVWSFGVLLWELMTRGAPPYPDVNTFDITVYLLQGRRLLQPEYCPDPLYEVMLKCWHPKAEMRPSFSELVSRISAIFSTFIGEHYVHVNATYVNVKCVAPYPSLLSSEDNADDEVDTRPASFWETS
T2 sequence (F6ZDS4 whole entry partner, the tested form may be a part): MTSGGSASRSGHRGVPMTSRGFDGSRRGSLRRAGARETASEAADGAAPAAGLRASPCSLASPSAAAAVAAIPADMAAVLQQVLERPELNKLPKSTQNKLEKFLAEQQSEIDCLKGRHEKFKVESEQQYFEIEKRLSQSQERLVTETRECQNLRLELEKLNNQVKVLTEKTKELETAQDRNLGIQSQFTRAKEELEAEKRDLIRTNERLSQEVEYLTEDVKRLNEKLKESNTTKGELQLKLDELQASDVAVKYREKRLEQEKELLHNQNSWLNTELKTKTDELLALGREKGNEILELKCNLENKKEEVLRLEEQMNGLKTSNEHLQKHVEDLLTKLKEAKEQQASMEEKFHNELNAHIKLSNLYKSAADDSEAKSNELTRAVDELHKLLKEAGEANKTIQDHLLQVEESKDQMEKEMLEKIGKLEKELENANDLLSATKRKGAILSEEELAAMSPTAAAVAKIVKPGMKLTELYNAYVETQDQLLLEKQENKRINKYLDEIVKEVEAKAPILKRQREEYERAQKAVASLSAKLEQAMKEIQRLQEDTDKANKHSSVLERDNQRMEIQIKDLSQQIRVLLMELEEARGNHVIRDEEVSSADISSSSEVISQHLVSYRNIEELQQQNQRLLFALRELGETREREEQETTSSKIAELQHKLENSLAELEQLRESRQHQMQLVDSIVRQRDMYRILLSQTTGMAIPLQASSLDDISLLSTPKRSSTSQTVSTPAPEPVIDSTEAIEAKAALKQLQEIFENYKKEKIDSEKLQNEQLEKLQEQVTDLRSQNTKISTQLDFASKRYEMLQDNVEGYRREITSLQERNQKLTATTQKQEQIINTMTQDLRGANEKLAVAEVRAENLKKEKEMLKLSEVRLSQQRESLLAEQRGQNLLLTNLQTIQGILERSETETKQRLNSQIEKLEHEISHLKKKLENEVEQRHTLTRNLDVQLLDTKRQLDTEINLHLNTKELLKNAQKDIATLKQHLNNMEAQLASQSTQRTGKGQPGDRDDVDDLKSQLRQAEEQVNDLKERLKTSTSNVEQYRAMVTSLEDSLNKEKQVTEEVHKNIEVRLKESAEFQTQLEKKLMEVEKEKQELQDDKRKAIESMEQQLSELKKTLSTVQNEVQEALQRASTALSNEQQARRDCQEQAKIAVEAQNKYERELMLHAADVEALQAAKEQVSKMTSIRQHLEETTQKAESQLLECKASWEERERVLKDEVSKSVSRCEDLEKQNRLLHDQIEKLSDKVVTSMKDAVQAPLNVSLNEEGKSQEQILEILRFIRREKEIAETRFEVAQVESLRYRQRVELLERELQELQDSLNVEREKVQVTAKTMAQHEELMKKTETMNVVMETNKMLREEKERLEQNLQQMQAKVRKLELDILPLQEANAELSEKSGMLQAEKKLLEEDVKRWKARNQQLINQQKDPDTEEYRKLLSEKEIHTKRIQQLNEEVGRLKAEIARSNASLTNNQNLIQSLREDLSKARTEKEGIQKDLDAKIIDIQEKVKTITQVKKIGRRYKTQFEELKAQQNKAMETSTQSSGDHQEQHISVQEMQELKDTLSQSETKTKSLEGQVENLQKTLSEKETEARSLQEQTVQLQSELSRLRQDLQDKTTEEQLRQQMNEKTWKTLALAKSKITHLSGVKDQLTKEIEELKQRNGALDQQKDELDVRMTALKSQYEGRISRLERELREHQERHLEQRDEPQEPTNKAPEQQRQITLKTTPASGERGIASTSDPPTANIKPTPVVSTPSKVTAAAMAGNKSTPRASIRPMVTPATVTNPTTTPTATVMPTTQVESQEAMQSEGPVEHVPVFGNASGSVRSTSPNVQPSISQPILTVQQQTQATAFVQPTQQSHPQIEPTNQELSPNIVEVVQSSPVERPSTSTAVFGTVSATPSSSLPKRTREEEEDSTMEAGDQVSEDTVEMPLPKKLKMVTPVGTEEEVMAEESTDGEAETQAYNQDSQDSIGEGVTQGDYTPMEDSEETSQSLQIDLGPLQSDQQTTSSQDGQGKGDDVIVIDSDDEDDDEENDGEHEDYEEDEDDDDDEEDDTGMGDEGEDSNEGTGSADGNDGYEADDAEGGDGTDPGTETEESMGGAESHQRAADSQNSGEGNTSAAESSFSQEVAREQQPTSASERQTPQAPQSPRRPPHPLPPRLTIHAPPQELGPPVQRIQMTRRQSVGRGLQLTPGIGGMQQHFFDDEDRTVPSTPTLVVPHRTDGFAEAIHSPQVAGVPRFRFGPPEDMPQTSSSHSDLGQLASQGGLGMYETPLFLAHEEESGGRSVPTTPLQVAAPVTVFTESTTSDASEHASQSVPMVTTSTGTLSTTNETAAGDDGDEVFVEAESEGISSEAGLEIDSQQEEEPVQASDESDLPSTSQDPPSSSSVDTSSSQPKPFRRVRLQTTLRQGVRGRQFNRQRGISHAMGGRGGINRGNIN
T2 sequence (P16056 25-1379 limits assumed): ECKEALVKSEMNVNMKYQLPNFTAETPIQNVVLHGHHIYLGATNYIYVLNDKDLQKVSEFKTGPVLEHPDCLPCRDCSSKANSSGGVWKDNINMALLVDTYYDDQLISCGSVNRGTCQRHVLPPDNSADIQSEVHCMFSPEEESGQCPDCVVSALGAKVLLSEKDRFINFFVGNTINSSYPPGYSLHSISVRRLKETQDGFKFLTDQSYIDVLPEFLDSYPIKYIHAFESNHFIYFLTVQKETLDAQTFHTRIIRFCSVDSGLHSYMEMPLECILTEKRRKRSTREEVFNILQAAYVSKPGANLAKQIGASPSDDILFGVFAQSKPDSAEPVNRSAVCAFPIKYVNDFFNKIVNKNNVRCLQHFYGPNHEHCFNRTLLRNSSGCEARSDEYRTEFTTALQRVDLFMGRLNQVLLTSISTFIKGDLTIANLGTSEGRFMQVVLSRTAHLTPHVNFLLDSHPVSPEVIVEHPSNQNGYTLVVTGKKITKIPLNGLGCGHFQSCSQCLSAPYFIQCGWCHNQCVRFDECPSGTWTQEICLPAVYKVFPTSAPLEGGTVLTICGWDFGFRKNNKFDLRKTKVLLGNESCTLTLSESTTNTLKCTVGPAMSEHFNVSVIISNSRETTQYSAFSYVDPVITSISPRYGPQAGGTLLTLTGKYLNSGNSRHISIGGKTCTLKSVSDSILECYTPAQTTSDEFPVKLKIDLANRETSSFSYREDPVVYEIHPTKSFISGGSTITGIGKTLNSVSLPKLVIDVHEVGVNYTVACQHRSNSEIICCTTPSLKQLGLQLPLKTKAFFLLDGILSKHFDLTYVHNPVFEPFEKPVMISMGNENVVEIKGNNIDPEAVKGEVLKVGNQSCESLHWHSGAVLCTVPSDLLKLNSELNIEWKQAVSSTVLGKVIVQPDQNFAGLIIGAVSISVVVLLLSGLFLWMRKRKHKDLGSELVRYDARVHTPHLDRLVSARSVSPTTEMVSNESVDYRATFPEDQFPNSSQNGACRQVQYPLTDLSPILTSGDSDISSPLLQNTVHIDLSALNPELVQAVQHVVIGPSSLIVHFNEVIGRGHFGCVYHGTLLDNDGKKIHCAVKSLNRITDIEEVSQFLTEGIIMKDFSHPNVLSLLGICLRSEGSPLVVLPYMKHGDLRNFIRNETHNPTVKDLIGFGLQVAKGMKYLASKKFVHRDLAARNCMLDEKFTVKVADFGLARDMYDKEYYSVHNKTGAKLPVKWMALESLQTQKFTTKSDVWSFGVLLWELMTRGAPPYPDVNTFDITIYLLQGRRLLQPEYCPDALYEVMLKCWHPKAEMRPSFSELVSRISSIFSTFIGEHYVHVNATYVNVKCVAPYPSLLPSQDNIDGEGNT

- inhibition [1]: 10.1%
- inhibition [2]: 2.1%
- inhibition [3]: Active
- inhibition [4]: Active
- inhibition [5]: Active
- inhibition [6]: Active
- inhibition [7]: Active
- IC50 [8]: > 10 µM
- IC50 [9]: > 10 µM
- inhibition [12]: Active
Structure (SMILES): Fc1ccc(-c2cnc3nnc(C(F)(F)c4ccc5ncccc5c4)n3n2)cc1
- IC50 [10]: > 10 µM
- IC50 [11]: > 10 µM
- TGI [13]: Dose-dependent effect
- Ratio IC50 [14]: 10000
- Ratio IC50 [15]: 10000
- Ratio IC50 [16]: 10000
- Ratio IC50 [17]: 10000
- Ratio IC50 [18]: 10000
- Ratio IC50 [19]: > 10000
- Ratio IC50 [20]: > 10000
- Ratio IC50 [21]: > 10000
- Ratio IC50 [22]: > 10000
- selectivity ratio [23]: > 10000

Source: ChEMBL document CHEMBL3797175, “Discovery of 6-(difluoro(6-(4-fluorophenyl)-[1,2,4]triazolo[4,3-b][1,2,4]triazin-3-yl)methyl)quinoline as a highly potent and selective c-Met inhibitor” (Eur J Med Chem, 2016)
